Consider 14 compounds from ChEMBL document CHEMBL1138008, “2-(2-[3-(pyridin-3-yloxy)phenyl]-2H-tetrazol-5-yl) pyridine: a highly potent, orally active, metabotropic glutamate subtype 5 (mGlu5) receptor antagonist” (Bioorg Med Chem Lett, 2004).

Data set [1] concerns the target T1, Metabotropic glutamate receptor 5 (Rattus norvegicus, UniProt P31424). Description: Binding affinity towards Metabotropic glutamate receptor was determined by displacing [3H]3-methoxy-5-(pyridin-2-ylethynyl)pyridine from rat cortical membranes. In short, it runs like this:
(§1)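 Radioligand displacement of [³H]-3-methoxy-5-(pyridin-2-ylethynyl)pyridine used rat cortical membranes. Values come from n = 2–4 determinations, with SD < ±25%.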

Data set [2] concerns the target T2, Metabotropic glutamate receptor 5 (Homo sapiens, UniProt P41594). Nature of the data set: Antagonistic activity against Metabotropic glutamate receptor 5 in [Ca2+] flux assay using glutamate (10 uM) as agonist. It counts as functional. In a few lines:
(§2)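 Functional mGlu5 antagonism was read as Ca²⁺ flux, with glutamate at 10 μM as agonist. Values come from n = 2–4 determinations, with SD < ±25%.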

Data set [3] in a line: Level in rat brain after 1 hr following 10 mg/kg dose ip. It counts as ADME, organism-based. On the set-up: dose 10 mg/kg, route intraperitoneal. As to conditions: read-out: Level; call rule not given here. In short, it runs like this: (§3)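 Rats were dosed ip at 10 mg/kg in PEG 400/water (1:1 v/v), given as a solution or a suspension. Receptor occupancy, hippocampus drug level and plasma drug level were measured 1 h after dosing.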

Data set [4] has as its target Metabotropic glutamate receptor 5 (Rattus norvegicus) (UniProt P31424). Nature of the data set: Percent occupancy of the Metabotropic glutamate receptor 5 by the [3H]3-methoxy-5-(pyridin-2-ylethynyl)pyridine ligand 1 hr post-administration of 10 mg/kg compound ip. It counts as organism-based. On the set-up: dose 10 mg/kg. In short, it runs like this:
as §3

Data set [5] can be described thus: Plasma level after 1 hr following 10 mg/kg dose ip. On the set-up: dose 10 mg/kg, route intraperitoneal. Conditions: rat, read-out: Level. It counts as ADME, organism-based. In a few lines: as §3
Data set [6] addresses T2, Metabotropic glutamate receptor 5. Nature of the data set: Antagonistic activity against Metabotropic glutamate receptor 5 in [Ca2+] flux assay using glutamate (10 uM) as agonist; NA=Not active. It counts as functional. In a few lines: as §2
Data set [7] concerns the target T1, Metabotropic glutamate receptor 5. Nature of the data set: Binding affinity towards Metabotropic glutamate receptor was determined by displacing [3H]3-methoxy-5-(pyridin-2-ylethynyl)pyridine from rat cortical membranes; NA=Not active. In a few lines:
as §1

A short description of data set [8]: Half life after i.v. dosing at 2 mg/kg, p.o. dosing at 10 mg/kg. In solution of PEG 400/water in rat. It counts as ADME, organism-based. As to conditions: in vivo. In a few lines:
(§4)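 Rats were dosed iv at 2 mg/kg and orally at 10 mg/kg, in solution in PEG 400/water (1:1 v/v).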

Data set [9] is described as follows: Volume of distribution after i.v. dosing at 1 mg/kg, p.o. dosing at 1 mg/kg. In solution of PEG 400/water in dog. It counts as ADME, organism-based, Canis lupus familiaris. As to conditions: in vivo, iv.
A short description of data set [10]: Plasma clearance after i.v. dosing at 2 mg/kg, p.o. dosing at 10 mg/kg. In solution of PEG 400/water in rat. It counts as ADME, organism-based. As to conditions: iv, read-out: Clp. In short, it runs like this:
as §4

Data set [11] can be described thus: Volume of distribution after i.v. dosing at 2 mg/kg, p.o. dosing at 10 mg/kg. In solution of PEG 400/water in rat. It counts as ADME, organism-based. Conditions: in vivo, iv. In short, it runs like this: as §4
A short description of data set [12]: Plasma clearance after i.v. dosing at 1 mg/kg, p.o. dosing at 1 mg/kg. In solution of PEG 400/water in dog. Conditions: iv, read-out: Clp. It counts as ADME, organism-based, Canis lupus familiaris.
Data set [13] can be described thus: Maximum concentration after i.v. dosing at 1 mg/kg, p.o. dosing at 1 mg/kg. In solution of PEG 400/water in dog. It counts as ADME, organism-based, Canis lupus familiaris. As to conditions: in vivo, po.
Data set [14] is described as follows: Half life after i.v. dosing at 1 mg/kg, p.o. dosing at 1 mg/kg. In solution of PEG 400/water in monkey. It counts as ADME, organism-based. As to conditions: cercopithecidae, in vivo.
Data set [15] can be described thus: Oral bioavailability after i.v. dosing at 1 mg/kg, p.o. dosing at 1 mg/kg. In solution of PEG 400/water in dog. It counts as ADME, organism-based, Canis lupus familiaris. Conditions: in vivo.
Data set [16] is described as follows: Oral bioavailability after i.v. dosing at 2 mg/kg, p.o. dosing at 10 mg/kg. In solution of PEG 400/water in rat. As to conditions: in vivo. It counts as ADME, organism-based. In short, it runs like this:
as §4

Data set [17] in a line: Half life after i.v. dosing at 1 mg/kg, p.o. dosing at 1 mg/kg. In solution of PEG 400/water in dog. It counts as ADME, organism-based, Canis lupus familiaris. Conditions: in vivo.
A short description of data set [18]: Maximum concentration after i.v. dosing at 2 mg/kg, p.o. dosing at 10 mg/kg. In solution of PEG 400/water in rat. It counts as ADME, organism-based. Conditions: in vivo, po. In a few lines: as §4
Data set [19] can be described thus: Volume of distribution after i.v. dosing at 1 mg/kg, p.o. dosing at 1 mg/kg. In solution of PEG 400/water in monkey. It counts as ADME, organism-based. As to conditions: cercopithecidae, in vivo, iv.
Data set [20] can be described thus: Oral bioavailability after i.v. dosing at 1 mg/kg, p.o. dosing at 1 mg/kg. In solution of PEG 400/water in monkey. It counts as ADME, organism-based. Conditions: cercopithecidae, in vivo.
Data set [21] is described as follows: Plasma clearance after i.v. dosing at 1 mg/kg, p.o. dosing at 1 mg/kg. In solution of PEG 400/water in monkey. It counts as ADME, organism-based. As to conditions: cercopithecidae, iv, read-out: Clp.
Data set [22] is described as follows: Maximum concentration after i.v. dosing at 1 mg/kg, p.o. dosing at 1 mg/kg. In solution of PEG 400/water in monkey. It counts as ADME, organism-based. Conditions: cercopithecidae, in vivo, po.

A word on the Ki: it is a dissociation constant, usually derived from enzyme kinetics or from competition with a known ligand. In general, IC50 refers to the concentration at which inhibition is half-maximal. One may read the half-life as how long it takes for the measured level to halve. Broadly, the Cmax is the maximum level reached in the sampled fluid or tissue. For orientation: bioavailability means dose-corrected exposure relative to a reference, in per cent.

T2 sequence (P41594 whole entry): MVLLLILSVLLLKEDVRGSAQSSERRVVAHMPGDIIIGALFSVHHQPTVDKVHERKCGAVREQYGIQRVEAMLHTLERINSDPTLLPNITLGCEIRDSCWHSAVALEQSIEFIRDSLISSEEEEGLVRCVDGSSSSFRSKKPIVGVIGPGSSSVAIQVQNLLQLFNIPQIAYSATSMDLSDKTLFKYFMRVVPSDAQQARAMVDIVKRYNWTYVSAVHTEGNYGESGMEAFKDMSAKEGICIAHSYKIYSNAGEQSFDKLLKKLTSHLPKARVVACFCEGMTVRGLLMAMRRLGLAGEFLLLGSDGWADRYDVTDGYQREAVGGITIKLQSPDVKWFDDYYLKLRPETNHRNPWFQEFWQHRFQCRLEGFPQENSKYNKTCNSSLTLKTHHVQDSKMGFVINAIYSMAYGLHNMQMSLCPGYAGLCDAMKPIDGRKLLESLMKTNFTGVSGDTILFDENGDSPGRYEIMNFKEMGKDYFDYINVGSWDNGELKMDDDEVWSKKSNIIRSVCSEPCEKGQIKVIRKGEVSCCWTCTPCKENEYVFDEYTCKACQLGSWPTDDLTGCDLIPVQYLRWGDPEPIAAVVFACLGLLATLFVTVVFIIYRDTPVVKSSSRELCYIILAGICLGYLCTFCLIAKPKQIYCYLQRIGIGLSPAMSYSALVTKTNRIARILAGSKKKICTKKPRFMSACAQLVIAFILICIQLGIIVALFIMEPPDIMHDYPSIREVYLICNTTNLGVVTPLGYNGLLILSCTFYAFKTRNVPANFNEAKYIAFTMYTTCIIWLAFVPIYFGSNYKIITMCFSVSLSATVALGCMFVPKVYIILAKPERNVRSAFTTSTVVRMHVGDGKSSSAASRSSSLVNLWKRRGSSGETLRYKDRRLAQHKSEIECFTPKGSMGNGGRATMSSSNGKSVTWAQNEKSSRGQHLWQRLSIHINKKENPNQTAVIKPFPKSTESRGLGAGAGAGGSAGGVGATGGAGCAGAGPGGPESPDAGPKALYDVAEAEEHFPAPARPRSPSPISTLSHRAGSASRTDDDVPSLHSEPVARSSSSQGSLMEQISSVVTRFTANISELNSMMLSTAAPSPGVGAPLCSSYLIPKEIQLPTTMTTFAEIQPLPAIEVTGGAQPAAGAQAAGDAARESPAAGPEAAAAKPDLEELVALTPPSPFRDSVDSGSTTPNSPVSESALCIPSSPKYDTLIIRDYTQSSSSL
Sequence of Metabotropic glutamate receptor 5 (Rattus norvegicus) (P31424 21-1203 limits assumed): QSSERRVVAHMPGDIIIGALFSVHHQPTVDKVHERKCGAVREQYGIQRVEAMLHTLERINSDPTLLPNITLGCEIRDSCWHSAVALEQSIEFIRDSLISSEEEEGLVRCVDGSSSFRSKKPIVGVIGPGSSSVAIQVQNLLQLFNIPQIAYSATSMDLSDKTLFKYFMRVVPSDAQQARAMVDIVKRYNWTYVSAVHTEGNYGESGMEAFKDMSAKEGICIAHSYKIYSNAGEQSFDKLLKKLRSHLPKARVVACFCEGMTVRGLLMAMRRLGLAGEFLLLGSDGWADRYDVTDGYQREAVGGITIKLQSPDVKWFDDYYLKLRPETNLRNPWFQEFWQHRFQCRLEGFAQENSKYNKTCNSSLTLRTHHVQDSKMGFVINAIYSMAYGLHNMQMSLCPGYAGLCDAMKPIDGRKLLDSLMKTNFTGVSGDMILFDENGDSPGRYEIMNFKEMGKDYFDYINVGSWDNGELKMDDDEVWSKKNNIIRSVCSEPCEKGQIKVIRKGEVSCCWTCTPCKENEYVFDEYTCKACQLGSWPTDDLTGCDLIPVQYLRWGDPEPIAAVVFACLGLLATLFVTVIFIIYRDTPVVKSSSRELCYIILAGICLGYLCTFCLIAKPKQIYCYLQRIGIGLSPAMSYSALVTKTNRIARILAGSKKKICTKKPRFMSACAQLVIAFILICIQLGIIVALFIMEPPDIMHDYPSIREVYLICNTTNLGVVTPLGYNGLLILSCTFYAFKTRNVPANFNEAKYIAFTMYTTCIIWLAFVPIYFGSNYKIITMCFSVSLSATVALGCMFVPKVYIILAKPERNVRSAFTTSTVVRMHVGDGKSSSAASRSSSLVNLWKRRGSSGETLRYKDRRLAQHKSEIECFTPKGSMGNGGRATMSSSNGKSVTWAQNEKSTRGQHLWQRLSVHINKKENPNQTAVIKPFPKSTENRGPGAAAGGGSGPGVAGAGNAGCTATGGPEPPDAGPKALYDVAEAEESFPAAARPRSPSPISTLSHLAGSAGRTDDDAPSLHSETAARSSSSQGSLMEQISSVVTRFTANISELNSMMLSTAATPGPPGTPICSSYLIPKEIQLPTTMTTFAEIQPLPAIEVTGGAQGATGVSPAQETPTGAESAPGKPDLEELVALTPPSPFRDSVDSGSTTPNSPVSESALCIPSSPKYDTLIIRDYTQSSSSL
T1 sequence (P31424 whole entry): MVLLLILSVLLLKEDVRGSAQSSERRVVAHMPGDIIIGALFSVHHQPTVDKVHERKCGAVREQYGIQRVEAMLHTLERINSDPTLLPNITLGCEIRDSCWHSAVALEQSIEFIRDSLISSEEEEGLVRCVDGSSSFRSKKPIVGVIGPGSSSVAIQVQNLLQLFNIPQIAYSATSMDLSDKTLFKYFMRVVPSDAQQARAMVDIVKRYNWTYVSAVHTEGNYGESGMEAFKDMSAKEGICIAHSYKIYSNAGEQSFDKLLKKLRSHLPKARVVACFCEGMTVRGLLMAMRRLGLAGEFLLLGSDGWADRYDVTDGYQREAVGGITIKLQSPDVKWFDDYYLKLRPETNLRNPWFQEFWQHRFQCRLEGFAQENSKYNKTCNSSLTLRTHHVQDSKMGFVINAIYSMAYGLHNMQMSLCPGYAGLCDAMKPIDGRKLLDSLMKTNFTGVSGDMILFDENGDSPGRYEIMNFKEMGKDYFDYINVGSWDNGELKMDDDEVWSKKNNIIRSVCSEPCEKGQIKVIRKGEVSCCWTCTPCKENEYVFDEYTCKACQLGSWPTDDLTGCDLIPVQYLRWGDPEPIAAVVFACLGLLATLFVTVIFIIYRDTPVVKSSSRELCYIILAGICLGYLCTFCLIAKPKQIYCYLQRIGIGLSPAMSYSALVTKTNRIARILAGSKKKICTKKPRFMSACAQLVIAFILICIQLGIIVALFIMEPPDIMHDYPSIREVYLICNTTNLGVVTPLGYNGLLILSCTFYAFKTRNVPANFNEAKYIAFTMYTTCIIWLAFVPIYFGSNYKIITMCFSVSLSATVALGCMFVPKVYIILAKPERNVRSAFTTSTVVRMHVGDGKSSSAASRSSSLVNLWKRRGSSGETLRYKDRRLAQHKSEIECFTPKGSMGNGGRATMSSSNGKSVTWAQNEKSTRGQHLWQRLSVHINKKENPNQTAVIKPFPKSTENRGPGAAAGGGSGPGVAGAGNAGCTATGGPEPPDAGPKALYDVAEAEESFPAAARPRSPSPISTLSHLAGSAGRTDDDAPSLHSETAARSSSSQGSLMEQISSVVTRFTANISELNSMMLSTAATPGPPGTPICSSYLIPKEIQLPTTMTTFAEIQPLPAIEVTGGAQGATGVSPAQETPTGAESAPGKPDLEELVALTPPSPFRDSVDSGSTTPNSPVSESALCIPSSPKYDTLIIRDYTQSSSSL

In turn, `c1ccc(-c2nnn(-c3ccc(Oc4cccnc4)cc3)n2)nc1` returned a Ki in data set [1] of 633 nM. This compound displayed an IC50 in [2] of 737 nM.

In the case of `CN(c1cccnc1)c1cc(F)cc(-n2nnc(-c3ccccn3)n2)c1`, the concentration at 1 h was determined as 4.9 µM in data set [3] and 3.5 µM in data set [5]. In addition, in data set [1], affinity was put at a Ki of 30 nM. This compound also yielded an Occupancy in [4] of 58%. Also, in data set [2], the IC50 came out at 22 nM.

`c1ccc(Oc2cccc(-n3nnc(-c4ccccn4)n3)c2)nc1` returned a Ki in [1] of 633 nM. For the same compound, the IC50 in data set [2] stood at 2860 nM.

The compound `c1ccc(Oc2cccc(-n3nnc(-c4ccccn4)n3)c2)cc1` came in with a Ki in data set [1] of 617 nM. For the same compound, the IC50 in data set [2] amounted to 1460 nM.

Compound `Fc1cc(Nc2cccnc2)cc(-n2nnc(-c3ccccn3)n2)c1` had a Ki in data set [1] of 29 nM. Also, in [2], the IC50 worked out at 124 nM.

For `Fc1cc(Sc2cccnc2)cc(-n2nnc(-c3ccccn3)n2)c1`, the concentration at 1 h in [3] worked out at 1.5 µM; in data set [5] it was 3.4 µM. In data set [1], the affinity, expressed as Ki, was 16 nM. Also, the Occupancy in data set [4] was 83%. In data set [2], this compound gave a half-inhibitory concentration (IC50) of 13 nM.

Turning to `Fc1cc(-n2nnc(-c3ccccn3)n2)cc(-n2ccc3cccnc32)c1`, the affinity in data set [1], expressed as Ki, was 25 nM. In [2], the IC50 is 16 nM.

As to `c1ccc(-c2nnn(-c3ccccc3Oc3cccnc3)n2)nc1`, the IC50 in data set [2] was 1580 nM.

On to `N#Cc1cccc(-n2nnc(-c3ccccn3)n2)c1`, for which the concentration at 1 h amounted to 12 µM in data set [3] and 13 µM in data set [5]. The same compound had a Ki in data set [1] of 186 nM. Also, the Occupancy in [4] amounted to 96%. In [2], this compound had an IC50 of 73 nM.

In data set [1], `c1ccc(-c2nnn(-c3cccc(Oc4cccnc4)c3)n2)nc1` displayed a Ki of 59 nM. Besides, the Occupancy in data set [4] turned out to be 60%. Also, the IC50 in data set [2] came to 30 nM.

Consider `c1ccc(-c2nnn(-c3cccc(Oc4ccncc4)c3)n2)nc1`, for which the IC50 result in data set [6] is “Not Active”. Moreover, the Ki entry in [7] is “Not Active”.

For the compound `N#Cc1cc(F)cc(-n2nnc(-c3ccccn3)n2)c1`, the results for the concentration at 1 h in data set [3] and in [5] were 9.7 µM and 8.7 µM, respectively. In addition, in data set [4], the Occupancy came to 97%. The compound further registered a 50% inhibitory concentration (IC50) in data set [2] of 3.9 nM.

Take `Fc1cc(Oc2cccnc2)cc(-n2nnc(-c3ccccn3)n2)c1`: the values for the concentration at 1 h in data set [3] and in data set [5] were 6.7 µM and 7.4 µM, respectively. For the same compound, the half-life in data set [8] is 2.7 h; in data set [14], 2.5 h; in data set [17] it was 2.3 h. Also, the affinity in data set [1], expressed as Ki, was 12 nM. For the same compound, the values for the Vd in [9], in data set [11] and in [19] were 1.5 L/kg, 22 L/kg and 0.7 L/kg, respectively. Moreover, the figures for the clearance in data set [10], in data set [12] and in data set [21] were 21 mL/min/kg, 14 mL/min/kg and 7.7 mL/min/kg, respectively. Moreover, the Cmax came out at 1.4 µM in data set [13], 11 µM in [18] and 0.3 µM in data set [22]. The bioavailability in data set [15] is 54%; in data set [16], 100%; in [20] it was 27%. The IC50 in data set [2] was found to be 6.7 nM.

On to `Fc1cc(Cc2cccnc2)cc(-n2nnc(-c3ccccn3)n2)c1`, for which the concentration at 1 h in data set [3] was found to be 2.7 µM; in [5], 0.9 µM. This compound also yielded an inhibitory constant (Ki) in [1] of 38 nM. In data set [4], this compound returned an Occupancy of 43%. Further, the IC50 in [2] stood at 17 nM.
